An excerpt weighted towards active compounds, which were near 3.7% of everything screened.
FXN GAA850 act: FXN promoter activators, primary screen, cell-based, luciferase luminescence, HEK293 lucGAA850; HEK293 lucGAA850 FXN promoter luciferase reporter, 24 h; percent of 10 µM SAHA response; activation, % at 6 µM; 0.56% of 360,000 active; AID 540364, 2011;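 active = activation above the average of all compounds screened plus 3 SD, cutoff fixed separately per campaign, cut at about 7.5% in these data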
AHR activator: AHR activators, primary screen, cell-based, luminescence, luciferase reporter, human | 2.5% of 320,000 active | activation, % at 5 µM | AHR-responsive luciferase reporter cells; in the data active = activation above about 47%
Target sequence (P35869 whole entry, looked up): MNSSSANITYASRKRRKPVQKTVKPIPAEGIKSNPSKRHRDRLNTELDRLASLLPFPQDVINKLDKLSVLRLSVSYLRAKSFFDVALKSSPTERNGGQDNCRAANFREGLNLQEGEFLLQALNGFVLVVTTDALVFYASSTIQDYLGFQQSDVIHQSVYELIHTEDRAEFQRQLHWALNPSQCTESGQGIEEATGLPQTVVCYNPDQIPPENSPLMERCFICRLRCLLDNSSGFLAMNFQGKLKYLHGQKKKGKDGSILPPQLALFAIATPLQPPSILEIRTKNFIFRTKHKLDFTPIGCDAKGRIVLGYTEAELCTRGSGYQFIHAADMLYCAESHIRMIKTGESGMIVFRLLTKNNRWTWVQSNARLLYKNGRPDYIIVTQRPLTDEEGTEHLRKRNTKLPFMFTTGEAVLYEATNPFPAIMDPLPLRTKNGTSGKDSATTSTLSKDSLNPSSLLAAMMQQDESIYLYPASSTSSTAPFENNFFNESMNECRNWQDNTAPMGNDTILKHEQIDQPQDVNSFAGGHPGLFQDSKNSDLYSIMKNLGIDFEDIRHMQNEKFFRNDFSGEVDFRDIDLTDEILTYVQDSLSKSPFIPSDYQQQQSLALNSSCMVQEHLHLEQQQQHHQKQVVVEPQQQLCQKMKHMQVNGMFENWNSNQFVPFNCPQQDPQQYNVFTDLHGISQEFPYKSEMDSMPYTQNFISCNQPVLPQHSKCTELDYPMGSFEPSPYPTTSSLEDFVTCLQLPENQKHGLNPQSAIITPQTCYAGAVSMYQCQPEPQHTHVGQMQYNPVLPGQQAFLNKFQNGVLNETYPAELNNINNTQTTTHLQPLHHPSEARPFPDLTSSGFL
GASC-1 inh: inhibitors of GASC-1 histone demethylase, primary screen, biochemical, fluorescence, DELFIA europium; Lysine-specific demethylase 4C (Homo sapiens), Q9H3R0; 0.069% of 330,000 active; GST-JMJD2C(1-420) H3K9me3 demethylation; inhibition, % at 2.35 µM;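 active = more than half of a compound's replicate wells show inhibition beyond 50%, single wells judged on their own value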;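 note: signal counts dimethyl H3K9 product captured on neutravidin plate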
SR-BI DiI inh: inhibitors of SR-BI mediated HDL lipid uptake, primary screen, ldlA[mSR-BI] cells, fluorescence, single point. AID 488896, 2010. Scavenger receptor class B member 1 (Mus musculus), Q61009. ldlA[mSR-BI] CHO cells, DiI-HDL uptake fluorescence, 3 h. 0.96% of 320,000 active. inhibition, % at 12.5 µM;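 active = mean replicate inhibition of at least 70% and a set share of replicates each scoring 70 or more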
SR-BI DiI-HDL act: activators of SR-BI mediated DiI-HDL uptake, primary screen, ldlA[mSR-BI] CHO cells, DiI fluorescence. activation, % at 12.5 µM. 3 h; 100 = double the neutral-control signal. 0.096% of 320,000 active. AID 504775, 2011;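 active = mean replicate activation of at least 60% and every replicate at or above 60%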
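system = CHO ldlA[mSR-BI] cells, LDL receptor-null, SR-BI overexpressing | medium = Ham's F12 with 0.5% BSA, HEPES 25 mM, pH 7.4 | probe or stimulus = DiI-HDL 10 µg/mL | compound dosing = single-point compound dose | incubation = compound exposure 3 h, 37 °C | technique = DiI fluorescence, bottom read | read-out = cell-associated DiI fluorescence as measure of HDL uptake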
Large screens that a line does not name were inactive.

O=C(Nc1cccc(-c2nc3ccccc3[nH]2)c1)c1ccco1	AHR activator 51
Cc1nc(NC(=O)c2ccccc2)sc1-c1csc(NCCc2ccccc2)n1	SR-BI DiI inh 76
O=C(O)Cc1sc(N/N=C\c2ccccc2)nc1-c1ccccc1	AHR activator 75
CCCc1nnc(N2C(=O)c3cccc4cccc(c34)C2=O)s1	AHR activator 73.3
O=C1Nc2cc(Cl)c(Cl)cc2N(O)N1c1ccc(Cl)c(Cl)c1	AHR activator 57.4
O=C(NNC(=O)c1ccncc1)Nc1ccccc1	none
OC(c1ccc(Cl)c(Cl)c1)c1ncc(-c2ccc(C(F)(F)F)cc2)[nH]1 (stereo not drawn)	none (no result: AHR activator, GASC-1 inh, SR-BI DiI inh, SR-BI DiI-HDL act)
O=C(CSc1nc2ccccc2c(=O)n1Cc1ccc(C(=O)NC2CC2)cc1)NCc1ccco1	GASC-1 inh 60.8
Cc1cc(C(F)(F)F)nn1CC(=O)NCc1cccs1	none
Cc1ccccc1OCC(=O)NNC(=O)c1cc(S(=O)(=O)N2CCOCC2)ccc1N1CCCC1	none
CC(C)CNC(=O)c1cc2nc3c(c(C(F)(F)F)n2n1)CCc1ccccc1-3	SR-BI DiI inh 78.2
Cc1cc(C)cc(Nc2c(F)c(F)c(F)c(F)c2C(=O)O)c1	none
N#CC1=C(N)NC(SCC(=O)Nc2ccccc2)=C(C#N)C12CCCC2	AHR activator 71
O=C1c2ccccc2-c2nc3ncnn3c(-c3ccccc3Cl)c21	AHR activator 56
COc1ccc(-c2csc(-c3ccccc3)n2)c(OC)c1	none
O=C(Nc1ccn(Cc2ccc(Cl)cc2)n1)c1ccccc1	none
Nc1cc(-c2ccc(Br)cc2)nc2cc(-c3ccccc3)nn12	none
COC(=O)CSc1ncnc2scc(-c3ccccc3)c12	none
CCCCc1c(C)nn(-c2nnc3c4ccccc4n(CC)c3n2)c1C	AHR activator 52.5
O=C1c2ccccc2C(=O)C1Cc1cccc2ccccc12	AHR activator 61.1
O=C(Nc1cccc(NC(=O)c2ccco2)c1)c1ccccc1	none
Cc1ccc(-n2c(CNc3ccc(F)cc3)nnc2SCC(N)=O)cc1	none
CCOC(=O)CC(NC(=O)CCc1c(C)nc2ncnn2c1C)c1ccc(C)cc1 (stereo not drawn)	none
CC(C)c1ccc(-n2nc3ccc(N)cc3n2)cc1	AHR activator 58
N#CC1=C(N)SC(N)=C(C#N)C1CCC1CCCCC1	none (no result: FXN GAA850 act, SR-BI DiI inh, SR-BI DiI-HDL act)
Cc1ccc(NC(=O)c2ccc(N/N=C/c3cccc(O)c3)c([N+](=O)[O-])c2)cc1	SR-BI DiI inh 95.3
COc1ccc(C)cc1S(=O)(=O)NCC(c1ccc2c(c1)OCO2)N1CCN(C)CC1 (stereo not drawn)	none
Cc1nn(Cc2ccc(F)cc2)c(Cl)c1/C=N/NC(=O)c1cccnc1	AHR activator 52
COc1ccc2nc(NC(=O)c3ccoc3C)sc2c1	none
Cc1nc2nc(-c3cccs3)[nH]c2cc1Br	AHR activator 58.4
CS(=O)(=O)c1ncc(Cl)c(C(=O)Nc2ccc3ccccc3c2)n1	SR-BI DiI inh 93 (no result: AHR activator)
CCN1CCCC1CNC(=O)c1cc2c(-c3cccc(OC)c3)nn(C)c2s1 (stereo not drawn)	none
CC(=O)Nc1cccc(N/C=C(\C=O)c2nc3ccccc3o2)c1	AHR activator 58.8
COc1ccc(CNC(=O)C2CCCN(S(=O)(=O)c3c(C)noc3/C=C/N(C)C)C2)cc1 (stereo not drawn)	none
CCOc1ccc(-c2nnc3ccc(SC(C)C)nn23)cc1	AHR activator 51.0
CCOC(=O)c1c(NC(=O)Nc2ccccc2)sc(C)c1C	AHR activator 48.5, SR-BI DiI inh 85.5
COc1ccc(NC(=O)c2oc3ccccc3c2C)c(OC)c1	AHR activator 57.8
COc1ccc(/C=N/Nc2nc(-c3cccnc3)nc3ccccc23)cc1OC	AHR activator 68.4
COc1cccc(/C=N/NC(=O)c2ccc(N(C)S(=O)(=O)c3ccccc3)cc2)c1OC	SR-BI DiI inh 83
Cc1cc(C)cc(Nc2cc(C)nc3nc(C)nn23)c1	AHR activator 51
CC1CC1c1ccc(/C=C(\C#N)C(=O)Nc2cc(Cl)ccc2Cl)o1 (stereo not drawn)	AHR activator 60
CN1CCN(/N=C/c2nc(-c3ccc(Cl)cc3)n3ccccc23)CC1	AHR activator 48.3
C(=N\Nc1nc2ccccc2[nH]1)/c1cccc2cccnc12	none
O=[N+]([O-])c1ccc(Cl)cc1Sc1nc2ccccc2o1	none
CCCC[n+]1c(-c2ccc(Cl)cc2Cl)csc1Nc1ccccc1	none
COc1cc2c(cc1NC(=O)CSCC(=O)O)oc1ccccc12	none
Cc1ccccc1C(=O)N1CCN(c2ccc(NC(=O)Cc3ccccc3)cc2)CC1	none
Cc1ccc2c(c1)c(C1=c3ccccc3=NC1=O)c(O)n2C	AHR activator 66
CCCSc1nc2cc(S(=O)(=O)N3CCOCC3)ccc2n1CC	none
CCNC(=S)Nc1ccc(NC(=O)c2ccccc2O)cc1	none
Cc1nn(-c2ccccc2)c(Cl)c1C1C(C#N)=C(N)Oc2c1c(C)nn2-c1ccccc1 (stereo not drawn)	none
Cc1sc2nc(CN(C(=O)NC3CCCCC3)C3CCCC3)[nH]c(=O)c2c1C	none
CCOc1ccc(NC(=O)c2ccc3c(c2)N(Cc2ccc(F)cc2)C(=O)CS3=O)cc1 (stereo not drawn)	none
Cc1nn(-c2ccccc2)c(Cl)c1/C=N/Nc1nc2ccccc2[nH]1	none
Cc1ccc(C(=O)Nc2cccc(-c3ccc(N4CCOCC4)nn3)c2)cc1C	SR-BI DiI inh 77
Cc1sc2ncnc(N3CCN(C(=O)c4ccco4)CC3)c2c1C	AHR activator 55
CCN(CC)c1ccc(C(=O)Nc2ccccc2)cc1[N+](=O)[O-]	AHR activator 53
Cc1cccc(N2C(=O)N3[C@H](c4ccc(Cl)cc4)[C@@H]4C(=O)N(C5CCCCC5)C(=O)[C@@H]4[C@]3(Cc3ccc(Cl)cc3)C2=O)c1	FXN GAA850 act 10
CCN(CC)c1ccc(C2NC(=O)c3ccccc3N2)cc1 (stereo not drawn)	none (no result: AHR activator, GASC-1 inh)
C=CCn1c(NCc2c[nH]c3ccccc23)nc2ccccc21	none
COc1cc(/C=C/C(=O)c2ccc3c(c2)OCCO3)cc(OC)c1OC	SR-BI DiI inh 72
CCC(=O)Nc1nc2ccc(NC(C)=O)cc2s1	AHR activator 76

Assay outcomes: PubChem, several laboratories
